From ChEMBL document CHEMBL1828552, “Synthesis and studies of novel 2-(4-cyano-3-trifluoromethylphenyl amino)-4-(quinoline-4-yloxy)-6-(piperazinyl/piperidinyl)-s-triazines as potential antimicrobial, antimycobacterial and anticancer agents” (2011)
Values after ≈ are worked out from the molar mass of the structure shown.

How the values were obtained:
Klebsiella pneumoniae [1] = experiment: Antibacterial activity against 10^5 CFU/mL Klebsiella pneumoniae MTCC 109 after 24 hrs by agar streak dilution method; assay type: functional; settings: MTCC 109, 24 h
Procedure, shortened: (§1)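 Agar streak dilution. Stock 100 µg/mL in DMSO; graded amounts were mixed into molten nutrient agar and poured at 4–5 mm depth. Plates carried serial dilutions over […]. About 10⁵ CFU/mL of each bacterium was applied, and plates were incubated at 37 ± 1 °C for 24 h. MIC was read from the dilution series.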

Pseudomonas aeruginosa [2] = experiment: Antibacterial activity against 10^5 CFU/mL Pseudomonas aeruginosa MTCC 741 after 24 hrs by disc diffusion technique; assay type: functional
Procedure, shortened: (§2)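 Disc diffusion on Mueller–Hinton agar poured 5 mm deep. The surface was swabbed with a 10⁵ CFU/mL […] suspension. Filter-paper discs 6.25 mm in diameter were soaked in compound in DMSO and placed on the agar. Plates were incubated 24 h at 37 ± 1 °C, and the inhibition zone was measured in mm. A DMSO disc served as blank.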

[3] = tested on: Mycobacterium tuberculosis; experiment: Antimycobacterial activity against 10^4 to 10^7 CFU/mL Mycobacterium tuberculosis H37Rv after 24 hrs measured after 28 days post-inoculation; assay type: functional
Procedure, shortened: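 Secondary MIC on Lowenstein-Jensen medium. DMSO dilutions (50, 25, 12.5, 6.25, […]) added to L.J. medium, then inspissated. Tubes incubated at 37 ± 1 °C for 24 h, then streaked with 5×10⁴ H37Rv bacilli per tube. Growth read at 12, 22 and 28 days against drug-free controls. MIC = no colonies or fewer than 20 colonies.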

Bacillus cereus [4] = experiment: Antibacterial activity against 10^5 CFU/mL Bacillus cereus MTCC 619 after 24 hrs by agar streak dilution method; assay type: functional; settings: MTCC 619, 24 h; procedure, shortened: as §1
Proteus vulgaris [5] = experiment: Antibacterial activity against 10^5 CFU/mL Proteus vulgaris MTCC 1771 after 24 hrs by disc diffusion technique; assay type: functional; procedure, shortened: as §2
Aspergillus clavatus [6] = experiment: Antifungal activity against 10^5 CFU/mL Aspergillus clavatus MTCC 1323 after 48 hrs by disc diffusion technique; assay type: functional
Staphylococcus aureus [7] = experiment: Antibacterial activity against 10^5 CFU/mL Staphylococcus aureus MTCC 96 after 24 hrs by disc diffusion technique; assay type: functional; procedure, shortened: as §2
Salmonella typhi [8] = experiment: Antibacterial activity against 10^5 CFU/mL Salmonella typhi MTCC 733 after 24 hrs by disc diffusion technique; assay type: functional, Salmonella enterica subsp. enterica serovar Typhi
Procedure, shortened: (§3)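 Disc diffusion. Mueller-Hinton agar autoclaved 120 °C 30 min, poured 5 mm deep. Surface swabbed with 10⁵ CFU/mL suspension […]. 6.25 mm filter-paper discs soaked in compound in DMSO; DMSO-only disc as blank. Incubated 37 ± 1 °C, 24 h for bacteria or 48 h for fungi. Ciprofloxacin and ketoconazole discs as reference drugs. Inhibition zone measured in mm.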

DU-145 = experiment: Cytotoxicity against […] human DU145 cells after 48 hrs by SRB assay; assay type: functional; settings: DU-145, 48 h
Procedure, shortened: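 SRB assay in DU-145 cells grown in RPMI 1640 with 10% FBS and 2 mM L-glutamine. Cells were plated and held 24 h before addition of four 10-fold concentrations. After 48 h, cells were TCA-fixed, stained with 0.4% SRB and read at 540 nm. GI50, TGI and LC50 were derived against time-zero and control wells; each value is the mean of three experiments.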

Staphylococcus aureus [9] = experiment: Antibacterial activity against 10^5 CFU/mL Staphylococcus aureus MTCC 96 after 24 hrs by agar streak dilution method; assay type: functional; settings: MTCC 96, 24 h; procedure, shortened: as §1
Aspergillus niger [10] = experiment: Antifungal activity against 10^5 CFU/mL Aspergillus niger MTCC 282 after 48 hrs by disc diffusion technique; assay type: functional
Aspergillus fumigatus [11] = experiment: Antifungal activity against 10^5 CFU/mL Aspergillus fumigatus MTCC 343 after 48 hrs by agar streak dilution method; assay type: functional; settings: MTCC 343, 48 h
Procedure, shortened: (§4)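 Agar streak dilution for fungi. Stock 100 µg/mL in DMSO; graded amounts were mixed into molten Sabouraud dextrose agar and poured at 4–5 mm depth. Serial dilutions ran over […]. About 10⁵ CFU/mL inoculum was applied, with incubation at 37 ± 1 °C for 48 h. MIC was read from the dilution series.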

Pseudomonas aeruginosa [12] = experiment: Antibacterial activity against 10^5 CFU/mL Pseudomonas aeruginosa MTCC 741 after 24 hrs by agar streak dilution method; assay type: functional; settings: MTCC 741, 24 h; procedure, shortened: as §1
Bacillus cereus [13] = experiment: Antibacterial activity against 10^5 CFU/mL Bacillus cereus MTCC 619 after 24 hrs by disc diffusion technique; assay type: functional; procedure, shortened: as §2
Shigella flexneri [14] = experiment: Antibacterial activity against 10^5 CFU/mL Shigella flexneri MTCC 1457 after 24 hrs by disc diffusion technique; assay type: functional; procedure, shortened: as §2
Aspergillus clavatus [15] = experiment: Antifungal activity against 10^5 CFU/mL Aspergillus clavatus MTCC 1323 after 48 hrs by agar streak dilution method; assay type: functional; settings: MTCC 1323, 48 h; procedure, shortened: as §4
Proteus vulgaris [16] = experiment: Antibacterial activity against 10^5 CFU/mL Proteus vulgaris MTCC 1771 after 24 hrs by agar streak dilution method; assay type: functional; settings: MTCC 1771, 24 h; procedure, shortened: as §1
Candida albicans [17] = experiment: Antifungal activity against 10^5 CFU/mL Candida albicans MTCC 183 after 48 hrs by disc diffusion technique; assay type: functional
Shigella flexneri [18] = experiment: Antibacterial activity against 10^5 CFU/mL Shigella flexneri MTCC 1457 after 24 hrs by agar streak dilution method; assay type: functional; settings: MTCC 1457, 24 h; procedure, shortened: as §1
Candida albicans [19] = experiment: Antifungal activity against 10^5 CFU/mL Candida albicans MTCC 183 after 48 hrs by agar streak dilution method; assay type: functional; settings: MTCC 183, 48 h; procedure, shortened: as §4
Aspergillus fumigatus [20] = experiment: Antifungal activity against 10^5 CFU/mL Aspergillus fumigatus MTCC 343 after 48 hrs by disc diffusion technique; assay type: functional
Escherichia coli [21] = experiment: Antibacterial activity against 10^5 CFU/mL Escherichia coli MTCC 739 after 24 hrs by disc diffusion technique; assay type: functional; procedure, shortened: as §2
Aspergillus niger [22] = experiment: Antifungal activity against 10^5 CFU/mL Aspergillus niger MTCC 282 after 48 hrs by agar streak dilution method; assay type: functional; settings: MTCC 282, 48 h; procedure, shortened: as §4
Escherichia coli [23] = experiment: Antibacterial activity against 10^5 CFU/mL Escherichia coli MTCC 739 after 24 hrs by agar streak dilution method; assay type: functional; settings: MTCC 739, 24 h; procedure, shortened: as §1
Klebsiella pneumoniae [24] = experiment: Antibacterial activity against 10^5 CFU/mL Klebsiella pneumoniae MTCC 109 after 24 hrs by disc diffusion technique; assay type: functional; procedure, shortened: as §2
Salmonella typhi [25] = experiment: Antibacterial activity against 10^5 CFU/mL Salmonella typhi MTCC 733 after 24 hrs by agar streak dilution method; assay type: functional, Salmonella enterica subsp. enterica serovar Typhi; settings: Salmonella enterica, MTCC 733, 24 h
Proteus vulgaris [26] = experiment: Antibacterial activity against 10^5 CFU/mL Proteus vulgaris MTCC 1771 at 100 ug/ml after 24 hrs by disc diffusion technique; assay type: functional; settings: MTCC 1771, 24 h, read-out: IZ; procedure, shortened: as §2
Bacillus cereus [27] = experiment: Antibacterial activity against 10^5 CFU/mL Bacillus cereus MTCC 619 at 100 ug/ml after 24 hrs by disc diffusion technique; assay type: functional; settings: MTCC 619, 24 h, read-out: IZ; procedure, shortened: as §2
Escherichia coli [28] = experiment: microbe, parasite or virus in culture; settings: MTCC 739, 24 h, read-out: IZ
Shigella flexneri [29] = experiment: Antibacterial activity against 10^5 CFU/mL Shigella flexneri MTCC 1457 at 100 ug/ml after 24 hrs by disc diffusion technique; assay type: functional; settings: MTCC 1457, 24 h, read-out: IZ; procedure, shortened: as §2
Staphylococcus aureus [30] = experiment: Antibacterial activity against 10^5 CFU/mL Staphylococcus aureus MTCC 96 at 100 ug/ml after 24 hrs by disc diffusion technique; settings: MTCC 96, 24 h, read-out: IZ
Klebsiella pneumoniae [31] = experiment: microbe, parasite or virus in culture; settings: MTCC 109, 24 h, read-out: IZ
Pseudomonas aeruginosa [32] = experiment: microbe, parasite or virus in culture; settings: MTCC 741, 24 h, read-out: IZ
Salmonella typhi [33] = experiment: Antibacterial activity against 10^5 CFU/mL Salmonella typhi MTCC 733 at 100 ug/ml after 24 hrs by disc diffusion technique; assay type: functional, Salmonella enterica subsp. enterica serovar Typhi; settings: Salmonella enterica, MTCC 733, 24 h; read-out: IZ; procedure, shortened: as §3
Aspergillus fumigatus [34] = experiment: Antifungal activity against 10^5 CFU/mL Aspergillus fumigatus MTCC 343 at 100 ug/ml after 48 hrs by disc diffusion technique; assay type: functional; settings: MTCC 343, 48 h, read-out: IZ; procedure, shortened: as §3
Aspergillus clavatus [35] = experiment: Antifungal activity against 10^5 CFU/mL Aspergillus clavatus MTCC 1323 at 100 ug/ml after 48 hrs by disc diffusion technique; assay type: functional; settings: MTCC 1323, 48 h, read-out: IZ; procedure, shortened: as §3
Candida albicans [36] = experiment: Antifungal activity against 10^5 CFU/mL Candida albicans MTCC 183 at 100 ug/ml after 48 hrs by disc diffusion technique; assay type: functional; settings: MTCC 183, 48 h, read-out: IZ; procedure, shortened: as §3
Aspergillus niger [37] = experiment: Antifungal activity against 10^5 CFU/mL Aspergillus niger MTCC 282 at 100 ug/ml after 48 hrs by disc diffusion technique; assay type: functional; settings: MTCC 282, 48 h, read-out: IZ; procedure, shortened: as §3

CC1CC(C)CN(c2nc(Nc3ccc(C#N)c(C(F)(F)F)c3)nc(Oc3ccnc4ccccc34)n2)C1 (configuration not stated)
MIC (Klebsiella pneumoniae [1]): 25 µg/mL (≈ 48.1 µM) | inhibition zone (IZ) (Pseudomonas aeruginosa [2]): 24 mm | MIC99 [3]: 3.12 µg/mL (≈ 6.01 µM) | MIC (Bacillus cereus [4]): 12.5 µg/mL (≈ 24.1 µM) | inhibition zone (IZ) (Proteus vulgaris [5]): 27 mm | inhibition zone (IZ) (Aspergillus clavatus [6]): 26 mm | inhibition zone (IZ) (Staphylococcus aureus [7]): 27 mm | inhibition zone (IZ) (Salmonella typhi [8]): 27 mm | GI50 (DU-145): 27.2 µM | LC50 (concentration giving 50% net cell kill relative to time zero) (DU-145): > 100 µM | TGI (DU-145): 68 µM | MIC (Staphylococcus aureus [9]): 6.25 µg/mL (≈ 12 µM) | inhibition zone (IZ) (Aspergillus niger [10]): 23 mm | MIC (Aspergillus fumigatus [11]): 50 µg/mL (≈ 96.2 µM) | MIC (Pseudomonas aeruginosa [12]): 12.5 µg/mL (≈ 24.1 µM) | inhibition zone (IZ) (Bacillus cereus [13]): 25 mm | inhibition zone (IZ) (Shigella flexneri [14]): 25 mm | MIC (Aspergillus clavatus [15]): 25 µg/mL (≈ 48.1 µM) | MIC (Proteus vulgaris [16]): 6.25 µg/mL (≈ 12 µM) | inhibition zone (IZ) (Candida albicans [17]): 18 mm | MIC (Shigella flexneri [18]): 12.5 µg/mL (≈ 24.1 µM) | MIC (Candida albicans [19]): 100 µg/mL (≈ 192 µM) | inhibition zone (IZ) (Aspergillus fumigatus [20]): 25 mm | inhibition zone (IZ) (Escherichia coli [21]): 25 mm | MIC (Aspergillus niger [22]): 50 µg/mL (≈ 96.2 µM) | MIC (Escherichia coli [23]): 12.5 µg/mL (≈ 24.1 µM) | inhibition zone (IZ) (Klebsiella pneumoniae [24]): 23 mm | MIC (Salmonella typhi [25]): 12.5 µg/mL (≈ 24.1 µM)

O=C(O)c1cn(C2CC2)c2cc(N3CCNCC3)c(F)cc2c1=O [CIPROFLOXACIN]
MIC (Klebsiella pneumoniae [1]): ≤ 1 µg/mL | zone of inhibition at 100 µg/mL (Proteus vulgaris [26]): 31 mm | zone of inhibition at 100 µg/mL (Bacillus cereus [27]): 31 mm | zone of inhibition at 100 µg/mL (Escherichia coli [28]): 32 mm | MIC (Bacillus cereus [4]): ≤ 1 µg/mL | MIC (Staphylococcus aureus [9]): ≤ 1 µg/mL | MIC (Pseudomonas aeruginosa [12]): ≤ 1 µg/mL | zone of inhibition at 100 µg/mL (Shigella flexneri [29]): 32 mm | zone of inhibition at 100 µg/mL (Staphylococcus aureus [30]): 30 mm | MIC (Proteus vulgaris [16]): ≤ 1 µg/mL | MIC (Shigella flexneri [18]): ≤ 3 µg/mL | zone of inhibition at 100 µg/mL (Klebsiella pneumoniae [31]): 33 mm | zone of inhibition at 100 µg/mL (Pseudomonas aeruginosa [32]): 33 mm | MIC (Escherichia coli [23]): ≤ 1 µg/mL | MIC (Salmonella typhi [25]): ≤ 1 µg/mL | zone of inhibition at 100 µg/mL (Salmonella typhi [33]): 30 mm

CC(=O)N1CCN(c2ccc(OCC3COC(Cn4ccnc4)(c4ccc(Cl)cc4Cl)O3)cc2)CC1 (configuration not stated) [KETOCONAZOLE]
zone of inhibition at 100 µg/mL (Aspergillus fumigatus [34]): 29 mm | zone of inhibition at 100 µg/mL (Aspergillus clavatus [35]): 31 mm | zone of inhibition at 100 µg/mL (Candida albicans [36]): 33 mm | MIC (Aspergillus fumigatus [11]): ≤ 1 µg/mL | MIC (Aspergillus clavatus [15]): ≤ 1 µg/mL | MIC (Candida albicans [19]): ≤ 1 µg/mL | MIC (Aspergillus niger [22]): ≤ 3 µg/mL | zone of inhibition at 100 µg/mL (Aspergillus niger [37]): 30 mm
